Assay results taken from ChEMBL document CHEMBL1157365, “Efficacy of telavancin in the treatment of experimental endocarditis due to glycopeptide-intermediate Staphylococcus aureus” (Antimicrob Agents Chemother, 2007).
≈ marks a conversion by molar mass, not a printed value. Calls of active or inactive are those of the source.

Columns and labels:
Staphylococcus aureus [1] = test: Antibacterial activity against glycopeptide-intermediate resistant Staphylococcus aureus ATCC 700788 by microbroth dilution method; type: functional
Procedure, shortened: (§1)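 MIC and MBC were determined by broth microdilution in cation-adjusted Mueller-Hinton broth per CLSI guidelines. S. aureus ATCC 29213 served as the control strain. Strains were stored frozen in skim milk at −80°C and subcultured on 5% sheep blood Columbia agar before each run.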

Staphylococcus aureus [2] = test: Antibacterial activity against glycopeptide-intermediate resistant Staphylococcus aureus HIP 5836 isolate by microbroth dilution method; type: functional; procedure, shortened: as §1
Staphylococcus aureus [3] = test: Antibacterial activity against glycopeptide-intermediate resistant Staphylococcus aureus HIP 5836 isolate assessed as reduction of bacterial count after 24 hrs by time kill curve study; type: functional
Procedure, shortened: (§2)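 Duplicate time-kill curves followed CLSI criteria with an inoculum of 10⁵ CFU/ml. Viable counts were taken at 0, 4 and 24 h. Bactericidal activity was defined as a ≥3 log₁₀ CFU/ml drop at 24 h versus the starting inoculum.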

Staphylococcus aureus [4] = test: Antibacterial activity against glycopeptide-intermediate resistant Staphylococcus aureus ATCC 700788 assessed as reduction of bacterial count after 24 hrs by time kill curve study; type: functional; procedure, shortened: as §2
[5] = Cmax in human at 7.5 mg/kg, iv administered every 24 hrs; type: ADME, organism-based; set-up: dose 7.5 mg/kg, route intravenous; conditions: in vivo
[6] = Terminal half life in human at 7.5 mg/kg, iv administered every 24 hrs; type: ADME, organism-based; set-up: dose 7.5 mg/kg, route intravenous; conditions: in vivo
[7] = Terminal half life in human at 10 mg/kg, iv administered every 24 hrs; type: ADME, organism-based; set-up: dose 10 mg/kg, route intravenous; conditions: in vivo
[8] = AUC in human at 7.5 mg/kg, iv administered every 24 hrs; type: ADME, organism-based; set-up: dose 7.5 mg/kg, route intravenous; conditions: plasma
[9] = AUC in human at 10 mg/kg, iv administered every 24 hrs; type: ADME, organism-based; set-up: dose 10 mg/kg, route intravenous; conditions: plasma
Homo sapiens [10] = test: Protein binding in human at 7.5 mg/kg, iv administered every 24 hrs; type: ADME, organism-based; set-up: dose 7.5 mg/kg, route intravenous; conditions: in vivo
Staphylococcus aureus [11] = test: Antibacterial activity against glycopeptide-intermediate resistant Staphylococcus aureus HIP 5836 isolate infected New Zealand white rabbit endocarditis model assessed as sterile bacterial vegetation at 10 mg/kg, iv administered every 24 hrs for 2 days; type: functional
Procedure, shortened: (§3)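 After 24 h they were inoculated i.v. through the ear vein with 1 ml of 7 × 10⁵ CFU/ml. Bacteremia was confirmed at 18 h, after which animals were randomized. Human-like kinetics were delivered by computer-controlled pump through a cava catheter for 48 h. Animals were killed 6 drug half-lives later. Aortic vegetations were weighed, homogenized and cultured quantitatively on plates, with broth culture for 1 week. Results are median log₁₀ CFU/g: 2 for broth-only growth, 0 for sterile. Sterility rates were compared by Fisher's exact test.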

Staphylococcus aureus [12] = test: Antibacterial activity against glycopeptide-intermediate resistant Staphylococcus aureus HIP 5836 isolate infected New Zealand white rabbit endocarditis model assessed as bacterial count per gram of microbial vegetation at 10 mg/kg, iv administered every 24 hrs for 2 days; type: functional; procedure, shortened: as §3
[13] = Terminal half life in rabbit at 15 mg/kg, iv; type: ADME, organism-based, Oryctolagus cuniculus; set-up: dose 15 mg/kg, route intravenous; conditions: in vivo
Procedure, shortened: (§4)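 Healthy rabbits (n = 5) received telavancin at 15 mg/kg i.v. Blood was drawn through a carotid artery catheter. Plasma telavancin was measured by a validated LC-MS/MS method with a lower limit of quantitation of 0.25 μg/ml. The first-order elimination constant, β-phase half-life and AUC were derived from the concentration-time data.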

[14] = AUC in rabbit at 15 mg/kg, iv; type: ADME, organism-based, Oryctolagus cuniculus; set-up: dose 15 mg/kg, route intravenous; conditions: plasma; procedure, shortened: as §4
Oryctolagus cuniculus [15] = test: Protein binding in rabbit at 15 mg/kg, iv; type: ADME, organism-based; set-up: dose 15 mg/kg, route intravenous; conditions: in vivo
Oryctolagus cuniculus [16] = test: Protein binding in rabbit at 10 mg/kg, iv; type: ADME, organism-based; set-up: dose 10 mg/kg, route intravenous; conditions: in vivo
[17] = Terminal half life in rabbit at 7.5 mg/kg, iv administered once daily; type: ADME, organism-based, Oryctolagus cuniculus; set-up: dose 7.5 mg/kg, route intravenous; conditions: in vivo
Procedure, shortened: (§5)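 A computer-controlled pump infused telavancin at precalculated flow rates to reproduce the human 7.5 mg/kg i.v. once-daily serum profile. Plasma levels were measured by validated LC-MS/MS (n = 3 or 5).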

[18] = AUC in rabbit at 7.5 mg/kg, iv administered once daily; type: ADME, organism-based, Oryctolagus cuniculus; set-up: dose 7.5 mg/kg, route intravenous; conditions: plasma; procedure, shortened: as §5
[19] = Cmax in rabbit at 7.5 mg/kg, iv administered once daily; type: ADME, organism-based, Oryctolagus cuniculus; set-up: dose 7.5 mg/kg, route intravenous; conditions: in vivo; procedure, shortened: as §5
[20] = Cmax in rabbit at 10 mg/kg, iv administered once daily; type: ADME, organism-based, Oryctolagus cuniculus; set-up: dose 10 mg/kg, route intravenous; conditions: in vivo
[21] = Ratio of AUC in rabbit at 7.5 mg/kg, iv qd to MIC for Staphylococcus aureus HIP 5836 isolate; type: functional
Procedure, shortened: (§6)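 The AUC came from the rabbit infusion simulating human 7.5 mg/kg i.v. once daily. It was divided by each strain's MIC. MICs were determined by CLSI broth microdilution in cation-adjusted Mueller Hinton broth, with S. aureus ATCC 29213 as the control strain.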

[22] = Ratio of AUC in rabbit at 7.5 mg/kg, iv qd to MIC for Staphylococcus aureus ATCC 700788; type: functional; procedure, shortened: as §6
Staphylococcus aureus [23] = test: Antibacterial activity against glycopeptide-intermediate resistant Staphylococcus aureus ATCC 700788 infected New Zealand white rabbit endocarditis model assessed as survival at 10 mg/kg, iv administered every 24 hrs for 2 days; type: functional; procedure, shortened: as §3
Staphylococcus aureus [24] = test: Antibacterial activity against glycopeptide-intermediate resistant Staphylococcus aureus ATCC 700788 infected New Zealand white rabbit endocarditis model assessed as sterile bacterial vegetation at 10 mg/kg, iv administered every 24 hrs for 2 days; type: functional; procedure, shortened: as §3
Staphylococcus aureus [25] = test: Antibacterial activity against glycopeptide-intermediate resistant Staphylococcus aureus ATCC 700788 infected New Zealand white rabbit endocarditis model assessed as bacterial count per gram of microbial vegetation at 10 mg/kg, iv administered every 24 hrs for 2 days; type: functional; procedure, shortened: as §3
Staphylococcus aureus [26] = test: Antibacterial activity against glycopeptide-intermediate resistant Staphylococcus aureus HIP 5836 isolate infected New Zealand white rabbit endocarditis model assessed as survival at 10 mg/kg, iv administered every 24 hrs for 2 days; type: functional; procedure, shortened: as §3
Homo sapiens [27] = test: Protein binding in human at 10 mg/kg, iv administered every 24 hrs; type: ADME, organism-based; set-up: dose 10 mg/kg, route intravenous; conditions: in vivo
[28] = Cmax in human at 1 g, iv administered every 12 hrs; type: ADME, organism-based; set-up: dose 1 g, route intravenous; conditions: in vivo
[29] = Terminal half life in human at 1 g, iv administered every 12 hrs; type: ADME, organism-based; conditions: in vivo
[30] = AUC in human at 1 g, iv administered every 12 hrs; type: ADME, organism-based; conditions: plasma
[31] = Protein binding in human at 1 g, iv administered every 12 hrs; type: ADME, organism-based; conditions: in vivo, read-out: PB
[32] = AUC in rabbit at 25 mg/kg, iv; type: ADME, organism-based, Oryctolagus cuniculus; set-up: dose 25 mg/kg, route intravenous; conditions: plasma
Procedure, shortened: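 Five healthy rabbits received a 25 mg/kg i.v. dose through a jugular-to-cava catheter. Blood was drawn through a carotid catheter at 0, 0.25, 0.5, 1, 2, 3, 4, 5 and 6 h. Plasma vancomycin was measured by latex-boosted immunoturbidimetry, detection limit 0.8 μg/ml. Elimination rate, half-life and AUC were reported as mean ± variation.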

[33] = Terminal half life in rabbit at 1 g, iv administered twice daily; type: ADME, organism-based, Oryctolagus cuniculus; conditions: in vivo
Procedure, shortened: (§7)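 Rabbits carried a carotid artery catheter for blood sampling and a jugular-to-cava catheter for infusion. A computer-controlled pump delivered the drug to simulate the human profile of 1 g i.v. twice daily. Vancomycin was measured by latex-boosted immunoturbidimetry, detection limit 0.8 μg/ml. Rabbits per group: n = 3 or 5.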

[34] = AUC in rabbit at 1 g, iv administered twice daily; type: ADME, organism-based, Oryctolagus cuniculus; conditions: plasma; procedure, shortened: as §7
[35] = Cmax in rabbit at 1 g, iv administered twice daily; type: ADME, organism-based, Oryctolagus cuniculus; set-up: dose 1 g, route intravenous; conditions: in vivo; procedure, shortened: as §7
[36] = Ratio of AUC in rabbit at 1 g, iv bid to MIC for Staphylococcus aureus HIP 5836 isolate; type: functional
Procedure, shortened: (§8)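 A computer-controlled pump infused vancomycin to mimic the human 1 g i.v. every-12-h profile. Blood was drawn at 0–6 h after infusion start. Vancomycin was measured by latex-boosted immunoturbidimetry (detection limit 0.8 μg/ml). AUC was divided by the MIC, determined by CLSI broth microdilution in cation-adjusted Mueller-Hinton broth.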

[37] = Ratio of AUC in rabbit at 1 g, iv bid to MIC for Staphylococcus aureus ATCC 700788; type: functional; procedure, shortened: as §8
Staphylococcus aureus [38] = test: Antibacterial activity against glycopeptide-intermediate resistant Staphylococcus aureus ATCC 700788 infected New Zealand white rabbit endocarditis model assessed as bacterial count per gram of microbial vegetation at 1 g, iv administered every 12 hrs for 2 days
Staphylococcus aureus [39] = test: Antibacterial activity against glycopeptide-intermediate resistant Staphylococcus aureus HIP 5836 isolate infected New Zealand white rabbit endocarditis model assessed as bacterial count per gram of microbial vegetation at 1 g, iv administered every 12 hrs for 2 days

CCCCCCCCCCNCCN[C@@]1(C)C[C@H](O[C@H]2[C@H](Oc3c4cc5cc3Oc3ccc(cc3Cl)[C@@H](O)[C@@H](NC(=O)[C@@H](CC(C)C)NC)C(=O)N[C@@H](CC(N)=O)C(=O)N[C@H]5C(=O)N[C@H]3C(=O)N[C@H](C(=O)N[C@H](C(=O)O)c5cc(O)c(CNCP(=O)(O)O)c(O)c5-c5cc3ccc5O)[C@H](O)c3ccc(c(Cl)c3)O4)O[C@H](CO)[C@@H](O)[C@@H]2O)O[C@@H](C)[C@H]1O [TELAVANCIN]
MBC (Staphylococcus aureus [1]): 4 µg/mL (≈ 2.28 µM) | MIC (Staphylococcus aureus [1]): 1 µg/mL (≈ 0.57 µM) | MBC (Staphylococcus aureus [2]): 8 µg/mL (≈ 4.56 µM) | MIC (Staphylococcus aureus [2]): 4 µg/mL (≈ 2.28 µM) | log10CFU/ml (Staphylococcus aureus [3]): 2 | log10CFU/ml (Staphylococcus aureus [4]): 2 | Cmax [5]: 89 µg/mL | half-life [6]: 6.18 h | half-life [7]: 7.41 h | AUC at 24 h [8]: 604 µg·h/mL | AUC at 24 h [9]: 785 µg·h/mL | Activity (Homo sapiens [10]): 90% | Activity (Staphylococcus aureus [11]): 31% | log10cfu (Staphylococcus aureus [12]): 4.4 | half-life [13]: 1.2 h | AUC [14]: 270 µg·h/mL | Activity (Oryctolagus cuniculus [15]): 90% | Activity (Oryctolagus cuniculus [16]): 90% | half-life [17]: 4.6 h | AUC [18]: 638 µg·h/mL | Cmax [19]: 90 µg/mL | Cmax [20]: 114 µg/mL | RatioAUC/MIC [21]: 159.5 | RatioAUC/MIC [22]: 638 | Activity (Staphylococcus aureus [23]): 94% | Activity (Staphylococcus aureus [24]): 37% | log10cfu (Staphylococcus aureus [25]): 4.6 | Activity (Staphylococcus aureus [26]): 94% | Activity (Homo sapiens [27]): 90%

CN[C@H](CC(C)C)C(=O)N[C@H]1C(=O)N[C@@H](CC(N)=O)C(=O)N[C@H]2C(=O)N[C@H]3C(=O)N[C@H](C(=O)N[C@H](C(=O)O)c4cc(O)cc(O)c4-c4cc3ccc4O)[C@H](O)c3ccc(c(Cl)c3)Oc3cc2cc(c3O[C@@H]2O[C@H](CO)[C@@H](O)[C@H](O)[C@H]2O[C@H]2C[C@](C)(N)[C@H](O)[C@H](C)O2)Oc2ccc(cc2Cl)[C@H]1O [VANCOMYCIN]
Cmax [28]: 52 µg/mL | MBC (Staphylococcus aureus [1]): 128 µg/mL (≈ 88.3 µM) | MIC (Staphylococcus aureus [1]): 8 µg/mL (≈ 5.52 µM) | MBC (Staphylococcus aureus [2]): 128 µg/mL (≈ 88.3 µM) | MIC (Staphylococcus aureus [2]): 8 µg/mL (≈ 5.52 µM) | Activity (Staphylococcus aureus [3]): Active | Activity (Staphylococcus aureus [4]): Active | half-life [29]: 4.6 h | AUC at 12 h [30]: 359 µg·h/mL | fraction unbound at 12 h [31]: 0.5 | AUC [32]: 101 µg·h/mL | half-life [33]: 3.8 h | AUC [34]: 299 µg·h/mL | Cmax [35]: 46 µg/mL | RatioAUC/MIC [36]: 37.3 | RatioAUC/MIC [37]: 37.3 | log10cfu (Staphylococcus aureus [38]): 6.6 | log10cfu (Staphylococcus aureus [39]): 6.7
